Assay results: ChEMBL document CHEMBL2390822, “Bioactive terpenoids from the fruits of Aphanamixis grandifolia” (J Nat Prod, 2013)
The source made the active and inactive calls. The calls are words filed in the database; no cut-off is given here.

Experiments:
P388 = test: Cytotoxicity against mouse P388 cells; format: functional; conditions: read-out: ED50 (the source's name)
Caenorhabditis elegans = test: Insecticidal activity against fourth-instar larva of Caenorhabditis elegans assessed as mortality after 5 days; format: functional, organism-based
Plutella xylostella = test: Insecticidal activity against Plutella xylostella infected in cabbage leaves assessed as mortality after 5 days by leaf-disc method; format: functional, organism-based
Sitobion avenae = test: Insecticidal activity against second-instar larva of Sitobion avenae infected in cabbage leaves assessed as mortality after 5 days by leaf-disc method; format: functional
Diabrotica balteata = test: Insecticidal activity against Diabrotica balteata infected in cabbage leaves assessed as mortality after 5 days by leaf-disc method; format: functional
SMMC-7721 = test: Cytotoxicity against human SMMC7721 cells after 72 hrs by MTT assay; format: functional, cell-based
Method in brief: (§1)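 Human tumour cell panel (HL-60, Bel7402, HepG2, SMMC-7721) with doxorubicin as the positive control.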

HepG2 = test: Cytotoxicity against human HepG2 cells after 72 hrs by MTT assay; format: functional, cell-based; method in brief: as §1

Row | Compound | Activity (Sitobion avenae) | Activity (Diabrotica balteata) | further results
1 | CC(=O)O[C@@H]1C[C@H](O)[C@@]23CO[C@H](O)[C@]1(C)[C@@H]2C[C@@H](O)[C@]1(C)[C@@H]3C(=O)C[C@@]2(C)[C@H](c3ccoc3)C[C@H]3O[C@]312 [AMOORASTATIN] |  |  | EC50 (P388): < 0.065 µg/mL
2 | CC1(C)OC(=O)C=C[C@]2(C)[C@H]3[C@@H](O)[C@H](O)[C@]4(C)[C@@H](C(=O)C[C@H]4c4ccoc4)[C@]3(C)[C@H](O)C[C@@H]12 | Active | Active | Activity (Caenorhabditis elegans): Active; Activity (Plutella xylostella): Active
3 | CCC(C)C(=O)OC1OC[C@@]23[C@H]4C(=O)[C@H](O)[C@@]5(C)[C@H](c6ccoc6)C[C@H]6O[C@]65[C@]4(C)[C@H](O)C[C@H]2[C@]1(C)[C@H](OC(C)=O)[C@H](O)[C@@H]3OC(C)=O (some centres not stated) [APHANASTATIN] |  |  | EC50 (P388): < 0.065 µg/mL
4 | CC1(C)OC(=O)C=C[C@]2(C)[C@H]3[C@@H](O)[C@H](O)[C@@]4(C)[C@H](c5ccoc5)C[C@@H](O)[C@]45O[C@H](C[C@@H]12)[C@]35C | Active | Active | Activity (Caenorhabditis elegans): Active; Activity (Plutella xylostella): Active
5 | CC(=O)O[C@H]1CC(=O)OC(C)(C)[C@@H]2C[C@@H](OC(C)=O)[C@]3(C)[C@H]([C@@H](O)[C@H](O)[C@@]4(C)[C@H](c5ccoc5)C[C@H]5O[C@@]534)[C@@]12C |  | Active | 
6 | CC(=O)O[C@H]1CC(=O)OC(C)(C)[C@@H]2C[C@@H](O)[C@]3(C)[C@H]([C@@H](O)[C@H](OC(=O)c4cccnc4)[C@@]4(C)[C@H](c5ccoc5)C[C@H]5O[C@@]534)[C@@]12C | Active | Active | 
7 | COC(=O)N(C(=O)N1CO[C@@]2(C(=O)OC)Cc3cc(Cl)ccc3C2=N1)c1ccc(OC(F)(F)F)cc1 | Active |  | 
8 | COc1cccc2c1C(=O)c1c(O)c3c(c(O)c1C2=O)C[C@@](O)(C(=O)CO)C[C@@H]3O[C@H]1C[C@H](N)[C@H](O)[C@H](C)O1 |  |  | Activity (SMMC-7721): Active; Activity (HepG2): Active
9 | CN1COCN(Cc2cnc(Cl)s2)/C1=N\[N+](=O)[O-] | Active |  | 
